Results reported in ChEMBL document CHEMBL3046507, “Synthesis and herbicidal activities of novel 3-N-substituted amino-6-methyl-4-(3-trifluoromethylphenyl)pyridazine derivatives” (2008).

What was measured:
Spirodela polyrhiza [1] = assay: Inhibition of chlorophyll in Spirodela polyrhiza fronds at 10 ug/mL using light intensity of 45 uE/m2/s measured after 7 days; assay type: functional; conditions: 168 h
In short: (§1)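 Giant duckweed assay. Compound in DMF dropped onto filter paper, solvent evaporated 15 min, paper placed in flask with 15 mL fresh medium and shaken >10 min. 10 fronds inoculated per flask and grown 7 days at 23-26 °C, 16 h light/8 h dark, ca. 45 µE m^-2 s^-1. DMF plus medium served as control. Chl extracted in 96% ethanol overnight at 4 °C; OD read at 665 and 649 nm; content expressed as percent of control.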

Spirodela polyrhiza [2] = assay: Inhibition of chlorophyll in Spirodela polyrhiza fronds at 1 ug/mL using light intensity of 45 uE/m2/s measured after 7 days; assay type: functional; conditions: 168 h; in short: as §1
Digitaria [3] = assay: Herbicidal activity against Digitaria adscendens assessed as inhibition of fresh plant weight at 750 g/ha using preemergence protocol measured after 24 days under green house conditions; conditions: in Digitaria adscendens, pre-emergence
Digitaria [4] = assay: Herbicidal activity against Digitaria adscendens assessed as inhibition of fresh plant weight at 750 g/ha using postemergence protocol measured after 24 days under green house conditions; conditions: in Digitaria adscendens, post-emergence
Amaranthus retroflexus [5] = assay: Herbicidal activity against Amaranthus retroflexus assessed as inhibition of fresh plant weight at 75 g/ha using postemergence protocol measured after 24 days under green house conditions; conditions: post-emergence
Amaranthus retroflexus [6] = assay: Herbicidal activity against Amaranthus retroflexus assessed as inhibition of fresh plant weight at 750 g/ha using preemergence protocol measured after 24 days under green house conditions; conditions: pre-emergence
Amaranthus retroflexus [7] = assay: Herbicidal activity against Amaranthus retroflexus assessed as inhibition of fresh plant weight at 150 g/ha using postemergence protocol measured after 24 days under green house conditions; conditions: post-emergence
Amaranthus retroflexus [8] = assay: Herbicidal activity against Amaranthus retroflexus assessed as inhibition of fresh plant weight at 300 g/ha using postemergence protocol measured after 24 days under green house conditions; conditions: post-emergence
Amaranthus retroflexus [9] = assay: Herbicidal activity against Amaranthus retroflexus assessed as inhibition of fresh plant weight at 750 g/ha using postemergence protocol measured after 24 days under green house conditions; conditions: post-emergence
Amaranthus retroflexus [10] = assay: Herbicidal activity against Amaranthus retroflexus assessed as inhibition of fresh plant weight at 600 g/ha using postemergence protocol measured after 24 days under green house conditions; conditions: post-emergence
[11] = test system: Brassica rapa subsp. oleifera; assay: Herbicidal activity against Brassica rapa subsp. oleifera assessed as inhibition of fresh plant weight at 750 g/ha using preemergence protocol measured after 24 days under green house conditions; conditions: pre-emergence
[12] = test system: Brassica rapa subsp. oleifera; assay: Herbicidal activity against Brassica rapa subsp. oleifera assessed as inhibition of fresh plant weight at 75 g/ha using postemergence protocol measured after 24 days under green house conditions; conditions: post-emergence
[13] = test system: Brassica rapa subsp. oleifera; assay: Herbicidal activity against Brassica rapa subsp. oleifera assessed as inhibition of fresh plant weight at 750 g/ha using postemergence protocol measured after 24 days under green house conditions; conditions: post-emergence
[14] = test system: Brassica rapa subsp. oleifera; assay: Herbicidal activity against Brassica rapa subsp. oleifera assessed as inhibition of fresh plant weight at 150 g/ha using postemergence protocol measured after 24 days under green house conditions; conditions: post-emergence
[15] = test system: Brassica rapa subsp. oleifera; assay: Herbicidal activity against Brassica rapa subsp. oleifera assessed as inhibition of fresh plant weight at 300 g/ha using postemergence protocol measured after 24 days under green house conditions; conditions: post-emergence
[16] = test system: Brassica rapa subsp. oleifera; assay: Herbicidal activity against Brassica rapa subsp. oleifera assessed as inhibition of fresh plant weight at 600 g/ha using postemergence protocol measured after 24 days under green house conditions; conditions: post-emergence
Echinochloa crus-galli [17] = assay: Herbicidal activity against Echinochloa crus-galli (barnyard grass) assessed as inhibition of fresh plant weight at 750 g/ha using preemergence protocol measured after 24 days under green house conditions; conditions: pre-emergence
Echinochloa crus-galli [18] = assay: Herbicidal activity against Echinochloa crus-galli (barnyard grass) assessed as inhibition of fresh plant weight at 750 g/ha using postemergence protocol measured after 24 days under green house conditions; conditions: post-emergence
[19] = test system: Brassica rapa subsp. oleifera; assay: Herbicidal activity against Brassica rapa subsp. oleifera assessed as inhibition of fresh plant weight at 600 g/ha using preemergence protocol measured […] under green house conditions; assay type: functional; conditions: pre-emergence
In short: (§2)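 Pre-emergence treatment. Aboveground fresh weight measured 24 days later; percent inhibition calculated against controls. Two replicates per treatment.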

Digitaria [20] = assay: Herbicidal activity against Digitaria adscendens assessed as inhibition of fresh plant weight at 600 g/ha using postemergence protocol […] under green house conditions; assay type: functional; conditions: in Digitaria adscendens, post-emergence
In short: (§3)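 Weed seedlings at one-leaf-and-one-stem stage sprayed post-emergence with test solution at 750, 600, 300, 150 or 75 g/ha. Aboveground fresh weight determined 24 days after treatment; percent inhibition calculated relative to controls. Two replicates per treatment.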

Digitaria [21] = assay: Herbicidal activity against Digitaria adscendens assessed as inhibition of fresh plant weight at 600 g/ha using preemergence protocol […] under green house conditions; assay type: functional; conditions: in Digitaria adscendens, pre-emergence; in short: as §2
Echinochloa crus-galli [22] = assay: Herbicidal activity against Echinochloa crus-galli (barnyard grass) assessed as inhibition of fresh plant weight at 600 g/ha using preemergence protocol […] under green house conditions; assay type: functional; conditions: pre-emergence; in short: as §2
Echinochloa crus-galli [23] = assay: Herbicidal activity against Echinochloa crus-galli (barnyard grass) assessed as inhibition of fresh plant weight at 600 g/ha using postemergence protocol measured […] under green house conditions; assay type: functional; conditions: post-emergence; in short: as §3
Amaranthus retroflexus [24] = assay: Herbicidal activity against Amaranthus retroflexus assessed as inhibition of fresh plant weight at 600 g/ha using preemergence protocol measured […] under green house conditions; assay type: functional; conditions: pre-emergence; in short: as §2

SMILES	inhibition at 10 µg/mL (Spirodela polyrhiza [1])	inhibition at 1 µg/mL (Spirodela polyrhiza [2])	inhibition at 750 g/ha (Digitaria [3])	inhibition at 750 g/ha (Digitaria [4])	inhibition at 75 g/ha (Amaranthus retroflexus [5])	inhibition at 750 g/ha (Amaranthus retroflexus [6])	inhibition at 150 g/ha (Amaranthus retroflexus [7])	inhibition at 300 g/ha (Amaranthus retroflexus [8])	inhibition at 750 g/ha (Amaranthus retroflexus [9])	inhibition at 600 g/ha (Amaranthus retroflexus [10])	inhibition at 750 g/ha [11]	inhibition at 75 g/ha [12]	inhibition at 750 g/ha [13]	inhibition at 150 g/ha [14]	inhibition at 300 g/ha [15]	inhibition at 600 g/ha [16]	inhibition at 750 g/ha (Echinochloa crus-galli [17])	inhibition at 750 g/ha (Echinochloa crus-galli [18])	also measured
Cc1cc(-c2cccc(C(F)(F)F)c2)c(Nc2ccccc2)nn1	100%	100%	43%	0%	18%	33%	41%	43%	60%	61%	48%	66%	99%	74%	84%	92%	43%	15%	–
Cc1cccc(Nc2nnc(C)cc2-c2cccc(C(F)(F)F)c2)c1	100%	100%	7%	6%	–	81%	23%	25%	64%	52%	18%	–	79%	0%	30%	42%	8%	29%	–
Cc1ccc(Nc2nnc(C)cc2-c2cccc(C(F)(F)F)c2)cc1	96%	95%	17%	18%	–	90%	17%	28%	85%	59%	82%	–	99%	39%	54%	59%	0%	2%	–
Cc1cc(-c2cccc(C(F)(F)F)c2)c(Nc2ccccc2F)nn1	100%	100%	15%	40%	39%	0%	48%	58%	100%	75%	18%	60%	100%	67%	88%	96%	0%	21%	–
Cc1cc(-c2cccc(C(F)(F)F)c2)c(Nc2ccc(F)cc2)nn1	100%	100%	0%	0%	32%	19%	43%	55%	85%	64%	8%	55%	88%	58%	83%	93%	2%	23%	–
Cc1cc(-c2cccc(C(F)(F)F)c2)c(Nc2ccc(Cl)cc2)nn1	100%	87%	0%	0%	42%	0%	45%	60%	100%	66%	18%	52%	100%	87%	89%	90%	0%	0%	–
Cc1cc(-c2cccc(C(F)(F)F)c2)c(Nc2cccc(C(F)(F)F)c2)nn1	100%	100%	0%	0%	32%	0%	37%	42%	95%	54%	0%	48%	96%	72%	79%	88%	0%	8%	–
CCOC(=O)n1nc(C)cc(-c2cccc(C(F)(F)F)c2)c1=O	100%	–	–	–	–	–	–	–	–	61%	–	–	–	–	–	55%	–	–	inhibition at 600 g/ha [19]: 87%; inhibition at 600 g/ha (Digitaria [20]): 13%; inhibition at 600 g/ha (Digitaria [21]): 100%; inhibition at 600 g/ha (Echinochloa crus-galli [22]): 46%; inhibition at 600 g/ha (Echinochloa crus-galli [23]): 0%; inhibition at 600 g/ha (Amaranthus retroflexus [24]): 100%
CCCn1nc(C)cc(-c2cccc(C(F)(F)F)c2)c1=O	90%	–	–	–	–	–	–	–	–	28%	–	–	–	–	–	6%	–	–	inhibition at 600 g/ha [19]: 61%; inhibition at 600 g/ha (Digitaria [20]): 19%; inhibition at 600 g/ha (Digitaria [21]): 100%; inhibition at 600 g/ha (Echinochloa crus-galli [22]): 82%; inhibition at 600 g/ha (Echinochloa crus-galli [23]): 5%; inhibition at 600 g/ha (Amaranthus retroflexus [24]): 51%
O=C(Nc1ccc(F)cc1F)c1cccnc1Oc1cccc(C(F)(F)F)c1 [DIFLUFENICAN]	94%	90%	100%	83%	41%	90%	70%	74%	100%	100%	71%	44%	98%	88%	94%	98%	94%	67%	–
